Results published in ChEMBL document CHEMBL4765247, “Novel mouse GABA uptake inhibitors with enhanced inhibitory activity toward mGAT3/4 and their effect on pain threshold in mice” (Eur J Med Chem, 2020).
Activity calls are given as the source filed them.

How the values were obtained:
[1] = biological target: T1, Sodium- and chloride-dependent GABA transporter 1 (Mus musculus, UniProt P31648); test: Inhibition of mouse GTA 1 receptor
GABA transporter 3 = biological target: T2, GABA transporter 3 (Mus musculus, UniProt P31649); test: Inhibition of mouse GTA 3 receptor
T2 sequence (P31649 whole entry): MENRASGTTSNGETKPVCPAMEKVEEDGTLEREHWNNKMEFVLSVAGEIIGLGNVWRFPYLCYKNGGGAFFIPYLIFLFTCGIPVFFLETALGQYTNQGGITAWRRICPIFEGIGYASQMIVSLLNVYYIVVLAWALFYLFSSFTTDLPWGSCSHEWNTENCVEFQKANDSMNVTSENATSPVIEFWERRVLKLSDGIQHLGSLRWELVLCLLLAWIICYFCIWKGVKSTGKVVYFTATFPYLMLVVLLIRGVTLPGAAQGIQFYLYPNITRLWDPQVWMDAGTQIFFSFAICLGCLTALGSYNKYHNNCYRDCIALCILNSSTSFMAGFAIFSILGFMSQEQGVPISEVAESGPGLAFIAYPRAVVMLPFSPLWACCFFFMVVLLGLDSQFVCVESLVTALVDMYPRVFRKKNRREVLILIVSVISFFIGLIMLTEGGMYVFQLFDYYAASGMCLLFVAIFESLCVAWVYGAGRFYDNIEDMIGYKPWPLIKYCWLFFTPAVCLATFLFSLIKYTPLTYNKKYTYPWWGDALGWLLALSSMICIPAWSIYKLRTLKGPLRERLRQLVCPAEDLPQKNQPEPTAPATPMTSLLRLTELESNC

GABA transporter 4 [2] = biological target: T3, GABA transporter 4 (Mus musculus, UniProt P31650); test: Inhibition of mouse GTA4 receptor
T3 sequence (P31650 whole entry): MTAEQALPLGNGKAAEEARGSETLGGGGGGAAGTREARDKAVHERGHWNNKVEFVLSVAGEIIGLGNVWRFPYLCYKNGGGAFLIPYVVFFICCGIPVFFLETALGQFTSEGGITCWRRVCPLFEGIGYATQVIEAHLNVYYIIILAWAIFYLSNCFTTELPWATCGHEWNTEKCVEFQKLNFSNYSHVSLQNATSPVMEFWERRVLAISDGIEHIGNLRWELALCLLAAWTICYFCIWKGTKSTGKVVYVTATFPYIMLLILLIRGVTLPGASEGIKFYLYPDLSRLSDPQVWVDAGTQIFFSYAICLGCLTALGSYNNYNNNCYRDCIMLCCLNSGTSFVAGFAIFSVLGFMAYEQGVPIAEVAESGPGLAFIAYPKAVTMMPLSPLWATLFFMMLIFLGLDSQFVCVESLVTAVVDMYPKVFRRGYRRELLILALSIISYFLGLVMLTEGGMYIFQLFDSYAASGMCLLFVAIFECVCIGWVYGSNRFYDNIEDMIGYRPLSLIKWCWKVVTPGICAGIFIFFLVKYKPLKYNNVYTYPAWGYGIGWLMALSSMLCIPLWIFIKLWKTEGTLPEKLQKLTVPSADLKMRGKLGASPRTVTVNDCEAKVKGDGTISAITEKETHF

[3] = biological target: Sodium- and chloride-dependent GABA transporter 1 (Mus musculus) (UniProt P31648); test: Displacement of [3H]NO711 from mouse GAT1 expressed in HEK293 cells at 100 uM measured after 40 mins of incubation by LC-ESI-MS-MS method; format: cell-based; conditions: in the assay text read “NO711” for “[3H]NO711”
In short: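 Competitive MS Binding Assay for mGAT1 using NO-711 as a nonlabeled marker, quantified by LC–ESI–MS–MS. Compounds were screened at 100 µM. […] Otherwise, the percentage of remaining binding at 100 µM is given.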

[4] = biological target: Sodium- and chloride-dependent GABA transporter 1 (Mus musculus) (UniProt P31648); test: Inhibition of mouse GAT1 expressed in HEK293 cell line assessed as inhibition of [3H]GABA uptake at 100 uM measured after 35 mins by liquid scintillation method; values are per cent of control
[5] = biological target: T1, Sodium- and chloride-dependent GABA transporter 1; test: Displacement of unlabelled NO711 from mouse GAT1 expressed in HEK293 cells measured after 40 mins of incubation by LC-ESI-MS-MS method
[6] = biological target: T1, Sodium- and chloride-dependent GABA transporter 1; test: Inhibition of mouse GAT1 expressed in HEK293 cell line assessed as inhibition of [3H]GABA uptake measured after 35 mins by liquid scintillation method; format: cell-based
In short: (§1)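 Otherwise, the remaining uptake at 100 µM is reported as a percentage. Values without SEM come from a single triplicate experiment.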

Mus musculus [7] = test: Antiallodynic activity in STZ-induced diabetic neuropathy pain Albino Swiss mouse model assessed as reduced tactile allodynia at 5 mg/kg, ip administered after 3 weeks of STZ stimulation and measured after 1 hr by von Frey test; format: functional, organism-based
In short: (§2)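 STZ given i.p. to induce type I diabetes in mice. About 3 weeks (21 days) later, test doses of 5, 10 and 30 mg/kg were given i.p. Von Frey tactile allodynia was read 1 h after dosing as the mean force needed to elicit paw withdrawal (n=10). Results are mean ± SEM, analysed by one-way ANOVA with Tukey's test against pre-drug force and normoglycemic controls.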

Mus musculus [8] = test: Antiallodynic activity in STZ-induced diabetic neuropathy pain Albino Swiss mouse model assessed as reduced tactile allodynia at 10 mg/kg, ip administered after 3 weeks of STZ stimulation and measured after 1 hr by von Frey test; format: functional, organism-based; in short: as §2
Mus musculus [9] = test: Antiallodynic activity in STZ-induced diabetic neuropathy pain Albino Swiss mouse model assessed as reduced tactile allodynia at 30 mg/kg, ip administered after 3 weeks of STZ stimulation and measured after 1 hr by von Frey test; format: functional, organism-based; in short: as §2
Mus musculus [10] = test: Antihyperalgesic activity in STZ-induced diabetic neuropathy pain Albino Swiss mouse model assessed as reduced heat nociceptive threshold at 10 mg/kg, ip administered after 3 weeks of STZ stimulation and measured after 1 hr by hot plate method; format: functional, organism-based
In short: (§3)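 Heat hyperalgesia in STZ-diabetic neuropathic mice (3 weeks after i.p. STZ) was measured on a hot plate 1 h after i.p. dosing. The readout was latency to pain reaction, comparing pre-drug and post-drug values (n=9-10). Results are mean ± SEM, analysed by one-way ANOVA with Tukey's post hoc test against normoglycemic controls.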

Mus musculus [11] = test: Antihyperalgesic activity in STZ-induced diabetic neuropathy pain Albino Swiss mouse model assessed as reduced heat nociceptive threshold at 30 mg/kg, ip administered after 3 weeks of STZ stimulation and measured after 1 hr by hot plate method; format: functional, organism-based; in short: as §3
Mus musculus [12] = test: Antiallodynic activity in oxaliplatin-induced […] neuropathy pain Albino Swiss mouse model assessed as reduced acute-phase tactile allodynia at 30 mg/kg, ip administered after 3 hrs of oxaliplatin stimulation and measured after 1 hr by von Frey test; format: functional, organism-based
In short: (§4)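 Oxaliplatin-induced peripheral neuropathy in mice was tested in the acute and late phases. Compounds were given i.p. and tactile allodynia was read 1 h later by von Frey as the mean force to elicit paw withdrawal (n=7-10). Results are mean ± SEM, analysed by one-way ANOVA with Tukey's test against pre-drug force and non-neuropathic controls.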

Mus musculus [13] = test: Antiallodynic activity in oxaliplatin-induced […] neuropathy pain Albino Swiss mouse model assessed as reduced late-phase tactile allodynia at 30 mg/kg, ip administered after 7 days of oxaliplatin stimulation by van Frey test; format: functional, organism-based; in short: as §4
Mus musculus [14] = test: Antihyperalgesic activity in oxaliplatin-induced […] acute neuropathy pain Albino Swiss mouse model assessed as reduction in cold allodynia at 30 mg/kg, ip administered after 3 hrs of oxaliplatin stimulation by cold plate method; format: functional, organism-based
In short: (§5)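 For cold allodynia, oxaliplatin-treated mice were placed on a cold plate in the acute and late phases of neuropathy after i.p. dosing. The readout was mean latency to pain reaction (n=7-10). Results are mean ± SEM, analysed by one-way ANOVA with Tukey's post hoc test against non-neuropathic controls.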

Mus musculus [15] = test: Antihyperalgesic activity in oxaliplatin-induced […] late neuropathy pain Albino Swiss mouse model assessed as reduction in cold allodynia at 30 mg/kg, ip administered after 7 days of oxaliplatin stimulation by cold plate method; format: functional, organism-based; in short: as §5
[16] = Lipophilicity, logP of the compound by UPLC-MS method; format: physicochemical; conditions: octanol/water; read-out: logP
In short: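 LogP measured by UPLC on a BEH C18 column (2.1 × 100 mm, 1.7 µm, with C18 pre-column) coupled to an ESI tandem quadrupole MS. The method was calibrated with reference compounds of established logP values.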

GABA transporter 4 [17] = biological target: T3, GABA transporter 4; test: Inhibition of mouse GAT4 expressed in HEK293 cell line assessed as inhibition of [3H]GABA uptake measured after 35 mins by liquid scintillation method; format: cell-based; in short: as §1
[18] = test system: BGT1 (Mus musculus, Slc6a12); test: Inhibition of mouse GAT2 expressed in HEK293 cell line assessed as residual [3H]GABA uptake at 100 uM measured after 35 mins by liquid scintillation method
Mus musculus [19] = test: Antihyperalgesic activity in oxaliplatin-induced […] acute neuropathy pain Albino Swiss mouse model assessed as reduction in cold allodynia at 10 mg/kg, ip administered after 3 hrs of oxaliplatin stimulation by cold plate method; format: functional, organism-based; in short: as §5
Mus musculus [20] = test: Antihyperalgesic activity in oxaliplatin-induced […] late neuropathy pain Albino Swiss mouse model assessed as reduction in cold allodynia at 10 mg/kg, ip administered after 7 days of oxaliplatin stimulation by cold plate method; format: functional, organism-based; in short: as §5
Mus musculus [21] = test: Antiallodynic activity in oxaliplatin-induced peripheral neuropathy pain Albino Swiss mouse model assessed as reduced late-phase tactile allodynia at 30 mg/kg, ip administered after […] of oxaliplatin stimulation and measured after 1 hr by van Frey test
Mus musculus [22] = test: Antiallodynic activity in oxaliplatin-induced peripheral neuropathy pain Albino Swiss mouse model assessed as reduced acute-phase tactile allodynia at 10 mg/kg, ip administered after 3 hrs of oxaliplatin stimulation and measured after 1 hr by von Frey test

## COc1ccc(C(OCCN2CCC[C@@H](C(=O)O)C2)(c2ccc(OC)cc2)c2ccc(OC)cc2C)cc1
[1]
  IC50: 64.6 µM
GABA transporter 3
  IC50: 14.1 µM
GABA transporter 4 [2]
  IC50: 1.66 µM

## Cc1ccsc1C(=CCCN(C)[C@H]1CCc2onc(O)c2C1)c1sccc1C
[1]
  IC50: 7.08 µM
GABA transporter 3
  IC50: > 302 µM
GABA transporter 4 [2]
  IC50: > 302 µM

## Cc1ccsc1C(=CCCN(C)C(CC(C)O)C(=O)NCc1ccccc1Cl)c1sccc1C (racemic; form 1)
[3]
  residual activity: 85%
[4]
  residual activity: 51%

## Cc1ccsc1C(=CCCN(C)[C@@H](CCO)C(=O)NCc1ccccc1Cl)c1sccc1C
[5]
  Ki: 38 µM

## Cc1ccsc1C(=CCCN(C)[C@@H]1CCc2onc(O)c2C1)c1sccc1C
[1]
  IC50: 7.08 µM
GABA transporter 3
  IC50: > 302 µM
GABA transporter 4 [2]
  IC50: > 302 µM

## O=C1Nc2ccc(-c3cccs3)cc2C1=O
[1]
  IC50: > 1000 µM
GABA transporter 3
  IC50: 182 µM
GABA transporter 4 [2]
  IC50: 6.31 µM

## NCCC(=O)O [BETA-ALANINE]
[1]
  IC50: 2950 µM
GABA transporter 3
  IC50: 66.1 µM
GABA transporter 4 [2]
  IC50: 110 µM

## Cc1ccsc1C(=CCCN(C)C(CO)C(=O)NCc1ccc(Cl)cc1)c1sccc1C (stereo not drawn)
[6]
  IC50: 20.4 µM
Mus musculus [7]
  Activity: inactive
Mus musculus [8]
  Activity: inactive
Mus musculus [9]
  Activity: Active
Mus musculus [10]
  Activity: inactive
Mus musculus [11]
  Activity: inactive
Mus musculus [12]
  Activity: Active
Mus musculus [13]
  Activity: Active
Mus musculus [14]
  Activity: inactive
Mus musculus [15]
  Activity: inactive
[16]
  logP: 6.47
GABA transporter 4 [17]
  IC50: 9.55 µM
[3]
  residual activity: 66%

## Cc1ccsc1C(=CCCN(C)C(CC(C)O)C(=O)NCc1ccccc1Cl)c1sccc1C (racemic; form 2)
[3]
  residual activity: 88%
[4]
  residual activity: 47%

## Cc1ccsc1C(=CCCN(C)C(CO)C(=O)NCc1ccccc1Cl)c1sccc1C (stereo not drawn)
GABA transporter 4 [17]
  IC50: 77.6 µM
[3]
  residual activity: 96%
[18]
  residual activity: 65%
[4]
  residual activity: 61%

## Cc1ccsc1C(=CCCN(C)C(CCO)C(=O)N1CCOCC1)c1sccc1C (stereo not drawn)
[16]
  logP: 4.75
GABA transporter 4 [17]
  IC50: 33.1 µM
[3]
  residual activity: 84%
[18]
  residual activity: 76%
[4]
  residual activity: 57%

## Cc1ccsc1C(=CCCN(C)C(CO)C(=O)NCc1ccc(F)cc1)c1sccc1C (stereo not drawn)
[6]
  IC50: 15.1 µM
[16]
  logP: 6.45
GABA transporter 4 [17]
  IC50: 17 µM
[5]
  Ki: 51.3 µM

## Cc1ccsc1C(=CCCN(C)C(CC(C)O)C(=O)NCc1ccc(Cl)cc1)c1sccc1C (stereo in doubt)
[3]
  residual activity: 90%
[4]
  residual activity: 63%

## Cc1ccc(CNC(=O)C(CO)N(C)CCC=C(c2sccc2C)c2sccc2C)cc1 (stereo not drawn)
[6]
  IC50: 20 µM
GABA transporter 4 [17]
  IC50: 9.55 µM
[5]
  Ki: 38.9 µM

## Cc1ccsc1C(=CCCN(C)C(CCO)C(=O)NCc1ccccc1Cl)c1sccc1C (stereo not drawn)
[6]
  IC50: 13.8 µM
Mus musculus [7]
  Activity: inactive
Mus musculus [8]
  Activity: Active
Mus musculus [9]
  Activity: Active
Mus musculus [10]
  Activity: inactive
Mus musculus [11]
  Activity: inactive
Mus musculus [12]
  Activity: Active
Mus musculus [13]
  Activity: Active
Mus musculus [19]
  Activity: inactive
Mus musculus [14]
  Activity: inactive
Mus musculus [20]
  Activity: inactive
Mus musculus [15]
  Activity: inactive
[16]
  logP: 6.23
GABA transporter 4 [17]
  IC50: 5.75 µM
[3]
  residual activity: 77%
Mus musculus [21]
  Activity: Active
Mus musculus [22]
  Activity: Active
